Test results published in publication PMC9075791 (RSC Advances, 2019).

What was measured:
[1] = cited from earlier work
HT-29 cells = assay: DMR agonism assay; format: cell-based, Human
Procedure, shortened: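 HT-29 cells were grown in McCoy's 5A with 10% FBS at 37 °C/5% CO2. They were seeded on RWG biosensor plates for ~24 h to form a monolayer, washed, and held 1 h in HBSS/20 mM HEPES pH 7.2, or in the same buffer with tween-80 for detergent runs. After a 2 min baseline, test compound was added and DMR was monitored for 1 h. The background-corrected maximal amplitude was used. Two independent runs, each at least in duplicate (n = 4).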

Muscarinic M3 receptor = Muscarinic M3 receptor (Homo sapiens, UniProt P20309); assay: DMR desensitization assay, M3; format: cell-based; conditions: HT-29 cells; active compounds at concentrations above 50 μM
[2] = Cell-free aggregation assay; format: physicochemical; conditions: for Detected CAC: critical aggregation concentration, 1× HBSS, 20 mM HEPES, pH 7.2; for aggregator / non-aggregator in aggregation assay: real time dose responses
Procedure, shortened: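 Assay buffer (1× HBSS, 20 mM HEPES, pH 7.2) was equilibrated in wells of the RWG reader for 1 h. After a 2 min baseline, a compound dilution series (from DMSO stocks, maximum 1‰ final DMSO) was added and wavelength shift was recorded for 1 h. A DMSO range set the background. Responses at a fixed time were plotted against concentration to give the CAC. Each assay was run at least three times.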

Chain of Muscarinic M3 receptor (P20309 whole entry): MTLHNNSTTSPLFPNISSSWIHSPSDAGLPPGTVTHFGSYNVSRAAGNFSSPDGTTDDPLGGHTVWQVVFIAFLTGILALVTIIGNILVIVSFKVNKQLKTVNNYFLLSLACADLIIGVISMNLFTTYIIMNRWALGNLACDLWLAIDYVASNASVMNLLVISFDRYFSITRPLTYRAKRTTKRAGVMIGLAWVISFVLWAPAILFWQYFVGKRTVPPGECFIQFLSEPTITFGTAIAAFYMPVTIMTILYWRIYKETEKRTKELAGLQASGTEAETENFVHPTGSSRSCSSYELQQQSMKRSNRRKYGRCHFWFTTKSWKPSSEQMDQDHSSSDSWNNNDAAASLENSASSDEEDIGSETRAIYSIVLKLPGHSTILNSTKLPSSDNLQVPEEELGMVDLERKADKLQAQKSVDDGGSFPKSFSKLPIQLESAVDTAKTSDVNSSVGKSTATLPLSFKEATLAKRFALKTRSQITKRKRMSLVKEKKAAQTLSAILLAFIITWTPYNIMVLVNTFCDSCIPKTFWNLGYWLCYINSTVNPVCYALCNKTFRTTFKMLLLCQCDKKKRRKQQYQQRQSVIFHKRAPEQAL

| Structure (SMILES) | Literature CAC detected by DLS [1] | DMR response (in words) (HT-29 cells; to its solubility limit) | inhibition of the DMR response of acetylcholine against muscarinic M3 receptor (Muscarinic M3 receptor) | Detected CAC [2] | aggregator / non-aggregator in aggregation assay [2] | DMR response (HT-29 cells; at 100 μM) |
| --- | --- | --- | --- | --- | --- | --- |
| COc1cc(/C=C/C(=O)CC(=O)/C=C/c2ccc(O)c(OC)c2)ccc1O [Curcumin] | 17 ([ref. 16]) μM | barely triggered any cellular mass redistributions | did not inhibit | 9.6 µM | aggregator | – |
| O=c1c(O)c(-c2ccc(O)c(O)c2)oc2cc(O)cc(O)c12 [Quercetin] | – | – | false inhibited | 5.7 µM | – | less than 100 pm |
| O=C(O)c1cccnc1 [Nicotinic acid] | – | – | – | – | non-aggregator | – |
| COc1cc(O)c2c(c1)C(=O)c1cc(C)cc(O)c1C2=O [Physcion] | 0.32 ([ref. 16]) μM | – | – | Undetected | – | – |
| COc1cc(C2Oc3cc([C@H]4Oc5cc(O)cc(O)c5C(=O)[C@@H]4O)ccc3OC2CO)ccc1O (some centres unmarked) [Silybin] | 0.47 ([ref. 16]) μM | – | – | 25.2 µM | – | – |
| O=c1cc(-c2ccc(O)c(O)c2)oc2cc(O)cc(O)c12 [Luteolin] | <50 ([ref. 12]) μM | – | – | 1.6 µM | – | – |
| O=c1c(-c2ccc(O)cc2)coc2cc(O)cc(O)c12 [Genistein] | <75 ([ref. 12]) μM | – | – | 42.8 µM | – | – |
